EBI2 block – EBI2 receptor antagonists, beta-arrestin recruitment, primary screen, cell-based, luminescence, 7a,25-OHC stimulation, uHTS | G-protein coupled receptor 183 (Homo sapiens), P32249 | 7a,25-OHC stimulated | inhibition, % at 5 µM | 360,000 compounds, 0.81% hits | AID 651636, 2012; in the data active means inhibition above about 38%;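 further: enzyme fragment complementation signal reports receptor beta-arrestin coupling in cells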
CCR6 antag – CCR6 receptor antagonists, primary screen, cell-based, CHO-K1, luminescence, beta-arrestin, uHTS; C-C chemokine receptor type 6 (Homo sapiens), P51684; CHO-K1 CCR6 PathHunter beta-arrestin, CCL20-stimulated; inhibition, % at 20 µM; 340,000 compounds, 0.49% hits; AID 493098, 2011;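 active means compounds whose inhibition of the agonist-driven luminescence signal at 20 µM reaches about 50%, limit read from the data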;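 further: cells stimulated with CCL20 at 14 nM final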
CXCR6 block – CXCR6 receptor inhibitors, primary screen, cell-based, beta-arrestin, luminescence, CHO-K1 PathHunter, 1536-well | C-X-C chemokine receptor type 6 (Homo sapiens), O00574 | inhibition, % at 20 µM | 360,000 compounds, 0.36% hits; in the data active means inhibition above about 34%, passing the limit was not always enough;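 further: antagonist mode with CXCL16 agonist at 10 nM final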
APJ agonist – agonists of human apelin receptor APJ, primary screen, CHO-K1 cells, PathHunter beta-arrestin, luminescence. 0% DMSO wells, 100% apelin. 330,000 compounds, 0.11% hits. activation, % at 20 µM. AID 2520, 2010;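 active means activation more than six SD over the plate average, tested at 20 µM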
Target sequence (P35414 whole entry, looked up): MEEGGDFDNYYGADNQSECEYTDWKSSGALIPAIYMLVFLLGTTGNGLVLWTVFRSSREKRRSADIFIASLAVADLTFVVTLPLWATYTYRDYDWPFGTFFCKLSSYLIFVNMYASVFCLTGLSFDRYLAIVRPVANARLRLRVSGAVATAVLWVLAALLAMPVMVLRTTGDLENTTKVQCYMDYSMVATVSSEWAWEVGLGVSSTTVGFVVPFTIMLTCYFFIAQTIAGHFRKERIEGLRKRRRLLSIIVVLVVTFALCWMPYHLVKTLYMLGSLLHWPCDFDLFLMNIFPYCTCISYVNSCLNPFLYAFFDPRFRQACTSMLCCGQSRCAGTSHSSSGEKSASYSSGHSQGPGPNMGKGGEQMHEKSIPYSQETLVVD
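Material: CHO-K1 APJ beta-arrestin complementation cell line; Input: cell density 1000 per well; Incubation: compound stimulation 90 min at 25 °C, detection 60 min; Signal: luminescence from split beta-galactosidase complementation, Galacton Star/Emerald II substrate; Controls: DMSO-only wells as negative, 10 nM Apelin-13 as positive control.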
APJ antag – antagonists of human apelin receptor APJ, primary screen, CHO-K1 cells, beta-arrestin complementation, luminescence | inhibition, % at 20 µM | P35414 | 330,000 compounds, 0.32% hits;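 active means inhibition above about 40% at 20 µM, limit read from the data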;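 further: cells challenged with 10 nM apelin-13 agonist together with compound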
EBI2 antag conf – EBI2 antagonist hit retest, beta-arrestin, confirmation, cell-based, single concentration, luminescence, 7a,25-OHC stimulation; shares compounds with EBI2 block; 7a,25-OHC antagonism; inhibition, % at 5 µM; 2,400 compounds, 29% hits; AID 651997, 2013;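 active means inhibition of at least 50%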
EBI2 agonist – EBI2 agonist activity of antagonist hits, confirmation, counter-screen for EBI2 antagonist project, cell-based, single concentration, agonist mode, luminescence. shares compounds with EBI2 block. EBI2-expressing cells, 60 min; 0% vehicle, 100% 7α,25-dihydroxycholesterol control. activation, % at 5 µM. 2,400 tested, under 10 active;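 active means activation of at least 50%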
bGal cs – E. coli beta-galactosidase enzyme inhibition, confirmation, counter-screen for EBI2 antagonist project, biochemical, luminescence, single concentration | purified beta-galactosidase, luminescent Galacton Star, 15 min | inhibition, % at 5 µM | AID 652176, 2013 | 2,400 compounds, 1% hits | shares compounds with EBI2 block;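 active means replicate-average signal at least 3 plate SD below neutral wells, shown as high inhibition, flagging enzyme-inhibiting false positives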;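 further: higher means stronger loss of beta-gal luminescence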
Each line names hits and unclear results; the compound was inactive in the other large screens (follow-up assays come after a bar, where shown). In the library only some 1.5% were active in any assay of this set; here they are far more common.

COc1ccc(OCC(=O)N2CCN(C(=O)c3ccc(F)cc3)CC2)cc1	EBI2 block 79 | EBI2 antag conf 65 | EBI2 agonist inactive | bGal cs inactive
COc1ccc(-c2cc(-c3nnc(COC(=O)c4ccc(O)cc4)o3)c3ccccc3n2)cc1OC	EBI2 block 45.7 | EBI2 antag conf inactive | EBI2 agonist inactive | bGal cs inactive
CCCc1c(C(=O)N/N=C/c2c[nH]c3ccccc23)nnn1-c1nonc1N	EBI2 block 42.8 (no result: CCR6 antag, APJ agonist, APJ antag) | EBI2 antag conf inactive | EBI2 agonist inactive | bGal cs inactive
COc1ccccc1/C=C1\Oc2cc(OC(=O)N3CCOCC3)ccc2C1=O	none
CC(C)NC(=O)CN1CCN(C(=O)c2ccc3oc(CCCc4ccccc4)nc3c2)CC1	none
COc1ccc(CN2C(=O)CCC2(C)c2nnnn2-c2ccc3c(c2)OCCO3)cc1 (stereo not drawn)	none (no result: CCR6 antag, APJ agonist, APJ antag)
CC(C(=O)N1CCc2ccccc21)N1CCN(S(=O)(=O)c2cccs2)CC1 (stereo not drawn)	none
CCOc1c(OC(C)=O)ccc(/C=C2\N=C(SCC)SC2=O)c1[N+](=O)[O-]	none
CCN(CC)C(=O)c1sc2[nH]c(=S)n(-c3ccccc3)c(=O)c2c1C	none
COc1cc2c(cc1NC(=S)NC(=O)/C=C/c1ccco1)oc1ccccc12	EBI2 block 55 | EBI2 antag conf 51 | EBI2 agonist inactive | bGal cs inactive
N#Cc1nc(Cc2cccc3ccccc23)oc1NCc1ccc(F)cc1	EBI2 block 45.4 | EBI2 antag conf inactive | EBI2 agonist inactive | bGal cs inactive
CC(C)=CCN1CCN(CCC2=C(C)CCCC2(C)C)CC1CCO (stereo not drawn)	none
COc1cccc(NC(=O)CN(C)C(=O)c2ccccn2)c1	none
CCc1nc2ccccc2n1CCC(C)C	none
O=C1C=C(c2ccc(OC(F)(F)F)cc2)C[C@@H](c2ccc(Cl)cc2)C1	EBI2 block 65.1 | EBI2 antag conf inactive | EBI2 agonist inactive | bGal cs inactive
CC(=O)N1CCOc2ccc(S(=O)(=O)N3CCC(C(=O)Nc4ccc(C)cc4)CC3)cc21	none
Cc1ccc(OCC(=O)N2CCN(C(=O)c3ccncc3)CC2)cc1	EBI2 block 44 | EBI2 antag conf inactive | EBI2 agonist inactive | bGal cs inactive
C=CCN1C(=O)/C(=C2/Sc3ccccc3N2CC)SC1=S	none
CCOc1ccc(-c2c(C#N)c(N)nc3sc(C(=O)c4ccccc4)c(N)c23)cc1	EBI2 block 42 | EBI2 antag conf inactive | EBI2 agonist inactive | bGal cs inactive
Nc1nc(Cl)cc(N2CCC(c3cc(-c4ccc(Cl)cc4Cl)n[nH]3)CC2)n1	EBI2 block 45.5 | EBI2 antag conf inactive | EBI2 agonist inactive | bGal cs inactive
CCc1nc2c(OCCOc3ccc(F)cc3)cccn2c1N(C)C(=O)c1ccco1	none (no result: CCR6 antag, APJ agonist, APJ antag)
O=C(COc1ccc(S(=O)(=O)N2CCOCC2)cc1Cl)NCc1ccc2c(c1)OCO2	none (no result: CCR6 antag, APJ agonist, APJ antag)
COc1ccccc1-c1cc2nc(-c3ccccc3)cc(N3CCN(C(=O)c4ccco4)CC3)n2n1	none (no result: CCR6 antag, APJ agonist, APJ antag)
O=C(NC(c1ccccc1)c1ccccc1)c1ccc(=O)[nH]n1	none
O=C(/C=C/c1ccc2ccccc2n1)N1CCN(S(=O)(=O)c2ccccc2F)CC1	EBI2 block 55 | EBI2 antag conf inactive | EBI2 agonist inactive | bGal cs inactive
COc1ccc(CN2CCC(Oc3ccc(C(=O)N4CCCC4)cc3)CC2)c(F)c1	none
CC(=NCCN1CCN(C(C)=C2C(=O)c3ccccc3C2=O)CC1)C1=C(O)CC(C)(C)CC1=O	none
Cc1ccc(CSCCNC(=O)/C=C/c2ccc(Cl)cc2)cc1	EBI2 block 53.1 | EBI2 antag conf inactive | EBI2 agonist inactive | bGal cs inactive
O=C(COc1ccc2ccccc2c1Br)N1CCN(c2ccccn2)CC1	EBI2 block 52.0 | EBI2 antag conf inactive | EBI2 agonist inactive | bGal cs inactive
O=C(COc1ccc(F)cc1)c1ccc2c(c1)CCCC2	EBI2 block 47 | EBI2 antag conf inactive | EBI2 agonist inactive | bGal cs inactive
COc1ccc(CCNC(=O)/C(C#N)=C/c2cccc(OCc3ccccc3)c2)cc1OC	EBI2 block 52.8 | EBI2 antag conf inactive | EBI2 agonist inactive | bGal cs inactive

Compound activity (PubChem)
